Series [1] concerns Trypanosoma brucei. Briefly: Antitrypanosomal activity against Trypanosoma brucei Lister 427 bloodstream form assessed as parasite growth inhibition at 50 uM after 72 hrs by SYBR Green assay relative to control. The series is classed as functional. As to conditions: Lister 427, 72 h, read-out: GI.
The subject of series [2] is Trypanosoma brucei. The series is described as follows: Antitrypanosomal activity against Trypanosoma brucei Lister 427 bloodstream form after 72 hrs by SYBR Green assay. The class given is functional, organism-based. As to conditions: Lister 427, 72 h.
A further series deals with Trypanosoma cruzi. Briefly: Antitrypanosomal activity against Trypanosoma cruzi amastigote form infected in human U2OS cells assessed as parasite growth inhibition after 72 hrs. The class given is functional, organism-based. An outline of the steps: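 U2OS monolayers grown for 24 h, then infected with tissue-derived trypomastigotes of T. cruzi Y strain. Compounds were added 24 h after infection at 50 μM (single-point) or in dose-response, with 72 h exposure. Plates were fixed, stained and analysed by high-content imaging; activity was normalized to infected and non-infected controls. Means of at least two experiments; benznidazole as reference.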

Series [3] relates to Trypanosoma brucei. Briefly: Antitrypanosomal activity against Trypanosoma brucei Lister 427 bloodstream form at 10 uM after 72 hrs by resazurin dye-based assay relative to control. The series is classed as functional.
Series [4] deals with Trypanosoma brucei. The series is described as follows: Potentiation of methotrexate-induced antitrypanosomal activity against Trypanosoma brucei Lister 427 bloodstream form at 10 uM after 72 hrs by resazurin dye-based assay relative to control. The class given is functional.
In another series the target is T1, CYP1A2 (Homo sapiens, UniProt P05177).
T1 sequence (P05177 whole entry): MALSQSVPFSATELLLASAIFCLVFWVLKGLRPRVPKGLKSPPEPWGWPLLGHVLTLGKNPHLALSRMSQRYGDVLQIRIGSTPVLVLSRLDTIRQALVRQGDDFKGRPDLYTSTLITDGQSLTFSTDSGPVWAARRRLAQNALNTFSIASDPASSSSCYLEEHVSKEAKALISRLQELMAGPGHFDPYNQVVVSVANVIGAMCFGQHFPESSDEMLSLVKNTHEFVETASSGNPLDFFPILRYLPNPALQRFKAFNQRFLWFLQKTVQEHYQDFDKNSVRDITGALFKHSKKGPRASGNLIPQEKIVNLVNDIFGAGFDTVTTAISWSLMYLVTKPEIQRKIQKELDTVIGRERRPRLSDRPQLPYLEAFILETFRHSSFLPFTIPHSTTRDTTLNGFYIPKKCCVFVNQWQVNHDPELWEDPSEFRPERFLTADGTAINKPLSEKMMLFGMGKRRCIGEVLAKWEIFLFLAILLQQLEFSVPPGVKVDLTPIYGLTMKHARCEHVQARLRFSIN
The series is described as follows: Inhibition of human microsomal CYP1A2 expressed in baculovirus infected BTI-TN-5B1-4 cells at 10 uM incubated for 30 mins by luciferase assay relative to control. The class given is ADME. An outline of the steps: (§1)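 CYP1A2, 2C9, 2C19, 2D6 and 3A4 in microsomes from baculovirus-infected insect cells, each with a P450-Glo luminogenic substrate. Inhibition read as loss of light; single-point at 10 μM, triplicate.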

In series [5] the test system is Trypanosoma brucei. Briefly: Potentiation of methotrexate-induced antitrypanosomal activity against Trypanosoma brucei Lister 427 bloodstream form at 10 uM after 72 hrs by resazurin dye-based assay. The class given is functional.
In series [6] the test system is Trypanosoma brucei. The series is described as follows: Antitrypanosomal activity against Trypanosoma brucei Lister 427 bloodstream form after 72 hrs by resazurin dye-based assay. The series is classed as functional, organism-based. As to conditions: Lister 427, 72 h.
The test system of series [7] is Trypanosoma brucei. Briefly: Potentiation of methotrexate-induced antitrypanosomal activity against Trypanosoma brucei Lister 427 bloodstream form assessed as dose reduction index for compound at EC50 after 72 hrs by resazurin dye-based assay. The series is classed as functional.
In a further series the target is hERG (KCNH2) (Homo sapiens, UniProt Q12809). Briefly: Inhibition of human ERG at 10 uM incubated for 2 hrs by fluorescence polarisation assay relative to control.
Sequence of hERG (KCNH2) (Q12809 whole entry): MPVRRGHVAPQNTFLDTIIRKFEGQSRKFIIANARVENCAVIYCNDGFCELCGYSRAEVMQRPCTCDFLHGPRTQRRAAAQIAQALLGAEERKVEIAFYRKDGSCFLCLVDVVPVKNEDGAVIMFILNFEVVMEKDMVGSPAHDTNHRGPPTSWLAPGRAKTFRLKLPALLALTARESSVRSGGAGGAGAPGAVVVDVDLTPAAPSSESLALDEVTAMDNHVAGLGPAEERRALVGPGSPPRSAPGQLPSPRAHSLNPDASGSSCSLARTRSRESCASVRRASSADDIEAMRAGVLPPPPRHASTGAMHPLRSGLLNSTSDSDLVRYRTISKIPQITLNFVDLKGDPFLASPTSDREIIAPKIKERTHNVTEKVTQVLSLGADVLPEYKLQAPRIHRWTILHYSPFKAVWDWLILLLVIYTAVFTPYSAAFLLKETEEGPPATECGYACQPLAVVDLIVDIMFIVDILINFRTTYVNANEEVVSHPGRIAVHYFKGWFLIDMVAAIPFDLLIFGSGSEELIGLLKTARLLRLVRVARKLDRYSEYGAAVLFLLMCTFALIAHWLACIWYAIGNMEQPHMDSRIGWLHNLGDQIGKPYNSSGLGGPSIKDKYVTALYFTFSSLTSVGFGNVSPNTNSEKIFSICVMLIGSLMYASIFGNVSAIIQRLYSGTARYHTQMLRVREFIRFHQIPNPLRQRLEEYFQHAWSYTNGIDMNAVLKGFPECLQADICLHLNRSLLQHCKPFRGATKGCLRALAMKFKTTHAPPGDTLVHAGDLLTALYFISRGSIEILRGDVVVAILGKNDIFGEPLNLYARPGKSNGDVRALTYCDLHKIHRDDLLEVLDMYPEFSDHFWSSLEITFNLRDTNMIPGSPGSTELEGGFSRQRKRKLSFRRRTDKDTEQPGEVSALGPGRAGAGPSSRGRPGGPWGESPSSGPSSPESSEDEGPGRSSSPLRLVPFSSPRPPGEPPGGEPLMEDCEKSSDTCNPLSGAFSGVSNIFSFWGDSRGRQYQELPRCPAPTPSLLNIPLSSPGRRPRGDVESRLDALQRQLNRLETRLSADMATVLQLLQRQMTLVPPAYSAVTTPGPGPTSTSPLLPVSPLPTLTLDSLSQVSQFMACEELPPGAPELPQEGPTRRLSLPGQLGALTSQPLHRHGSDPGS
For the next series, the target named is CYP2C9 (Homo sapiens, UniProt P11712). The series is described as follows: Inhibition of human microsomal CYP2C9 expressed in baculovirus infected BTI-TN-5B1-4 cells at 10 uM incubated for 30 mins by luciferase assay relative to control. The class given is ADME. An outline of the steps: as §1
Sequence of CYP2C9 (P11712 whole entry): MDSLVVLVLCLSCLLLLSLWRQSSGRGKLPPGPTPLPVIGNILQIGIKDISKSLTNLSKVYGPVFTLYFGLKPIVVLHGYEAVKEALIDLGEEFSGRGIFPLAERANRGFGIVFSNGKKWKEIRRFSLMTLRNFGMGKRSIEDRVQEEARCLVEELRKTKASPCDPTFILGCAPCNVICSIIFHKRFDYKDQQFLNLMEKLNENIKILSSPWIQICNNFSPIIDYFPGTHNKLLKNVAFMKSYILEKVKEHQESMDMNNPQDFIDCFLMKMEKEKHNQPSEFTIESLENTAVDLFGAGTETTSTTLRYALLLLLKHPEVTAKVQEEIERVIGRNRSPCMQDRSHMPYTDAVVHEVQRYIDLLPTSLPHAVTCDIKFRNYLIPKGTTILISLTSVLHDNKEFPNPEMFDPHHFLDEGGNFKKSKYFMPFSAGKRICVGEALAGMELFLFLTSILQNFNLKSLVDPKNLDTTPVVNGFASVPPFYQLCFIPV
The target in the next series is CYP3A4 (Homo sapiens, UniProt P08684). Briefly: Inhibition of human microsomal CYP3A4 expressed in baculovirus infected BTI-TN-5B1-4 cells at 10 uM incubated for 30 mins by luciferase assay relative to control. The class given is ADME. An outline of the steps:
as §1

The target of another series is Aurora kinase B (Homo sapiens, UniProt Q96GD4). The series is described as follows: Inhibition of recombinant full-length human aurora B kinase expressed in baculovirus system at 10 uM using MBP as substrate incubated for 45 mins by ADP-glo kinase assay. As to conditions: probe MBP. An outline of the steps:
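Aurora B activity measured as ADP formation via coupled luciferase ADP-Glo luminescence; single-point at 10 μM, triplicate.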

The nature of series [8]: Cytotoxicity against human 786-O cells assessed as inhibition of mitochondrial viability at 10 uM after 6 hrs by CMXRos staining based assay relative to control. As to conditions: read-out: INH. The series is classed as cell-based, 786-0. An outline of the steps:
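Mitochondrial toxicity monitored by MitoTracker Red CMXRos uptake and high-content imaging; compound at 10 μM, triplicate.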

The nature of series [9]: Cytotoxicity against human U2OS cells assessed as viable cells at 50 uM after 72 hrs by MTT assay relative to control. The class given is cell-based. As to conditions: read-out: Activity.
Series [10] is described as follows: Selectivity index, ratio of CC50 for human A549 cells to EC50 for Trypanosoma brucei Lister 427 bloodstream form. The series is classed as toxicity. As to conditions: read-out: Ratio CC50/EC50. An outline of the steps: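 Selectivity index = CC50 in the human host or cytotoxicity cell line divided by parasite EC50.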
In series [11] the target is T2, Pteridine reductase, putative (Trypanosoma brucei) (UniProt Q581W1).
T2 sequence (whole entry): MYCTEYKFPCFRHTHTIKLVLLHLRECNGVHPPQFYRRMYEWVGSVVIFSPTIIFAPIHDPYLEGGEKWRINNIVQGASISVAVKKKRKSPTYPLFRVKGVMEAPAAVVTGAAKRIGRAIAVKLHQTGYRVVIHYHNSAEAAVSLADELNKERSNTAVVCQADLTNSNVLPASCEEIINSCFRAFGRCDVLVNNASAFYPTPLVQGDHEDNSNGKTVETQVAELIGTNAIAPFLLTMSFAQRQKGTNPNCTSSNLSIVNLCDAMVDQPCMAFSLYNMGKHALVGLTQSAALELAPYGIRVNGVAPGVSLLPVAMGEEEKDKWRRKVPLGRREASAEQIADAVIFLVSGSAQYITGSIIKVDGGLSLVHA
Briefly: Inhibition of Trypanosoma brucei PTR1 at 50 uM using H2B as substrate in presence of NADPH by photometric analysis relative to control.

Series [12] deals with T3, Pteridine reductase 1 (Leishmania major) (UniProt Q01782).
T3 sequence (whole entry): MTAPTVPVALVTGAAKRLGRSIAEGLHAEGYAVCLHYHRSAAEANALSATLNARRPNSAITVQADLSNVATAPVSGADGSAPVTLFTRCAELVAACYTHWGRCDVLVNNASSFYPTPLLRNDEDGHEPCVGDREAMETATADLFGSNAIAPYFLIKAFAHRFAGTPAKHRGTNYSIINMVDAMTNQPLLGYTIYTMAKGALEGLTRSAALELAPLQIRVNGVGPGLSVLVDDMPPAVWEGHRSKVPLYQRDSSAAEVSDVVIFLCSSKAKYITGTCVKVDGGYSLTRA
The series is described as follows: Inhibition of Leishmania major PTR1 at 50 uM using H2B as substrate in presence of NADPH by photometric analysis relative to control.

Series [13] in a line: Cytotoxicity against human WI38 cells assessed as growth inhibition at 10 uM after 48 hrs by CellTiter-Glo assay relative to control; values are per cent of control. As to conditions: WI38 cells.

Sequence of CYP3A4 (P08684 whole entry): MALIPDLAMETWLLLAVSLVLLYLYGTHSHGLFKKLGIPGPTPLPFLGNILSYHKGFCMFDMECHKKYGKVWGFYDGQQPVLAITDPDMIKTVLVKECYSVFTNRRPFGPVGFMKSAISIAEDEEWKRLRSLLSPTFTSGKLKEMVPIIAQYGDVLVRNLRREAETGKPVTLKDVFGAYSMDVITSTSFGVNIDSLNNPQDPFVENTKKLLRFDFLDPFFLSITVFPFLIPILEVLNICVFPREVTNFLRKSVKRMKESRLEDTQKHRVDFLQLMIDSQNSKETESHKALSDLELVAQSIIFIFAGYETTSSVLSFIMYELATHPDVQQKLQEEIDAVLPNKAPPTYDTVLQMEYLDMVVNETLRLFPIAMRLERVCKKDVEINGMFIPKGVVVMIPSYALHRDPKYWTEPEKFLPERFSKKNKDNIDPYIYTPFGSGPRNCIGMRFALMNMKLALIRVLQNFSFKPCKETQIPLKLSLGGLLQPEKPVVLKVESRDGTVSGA
Sequence of Aurora kinase B (Q96GD4 whole entry): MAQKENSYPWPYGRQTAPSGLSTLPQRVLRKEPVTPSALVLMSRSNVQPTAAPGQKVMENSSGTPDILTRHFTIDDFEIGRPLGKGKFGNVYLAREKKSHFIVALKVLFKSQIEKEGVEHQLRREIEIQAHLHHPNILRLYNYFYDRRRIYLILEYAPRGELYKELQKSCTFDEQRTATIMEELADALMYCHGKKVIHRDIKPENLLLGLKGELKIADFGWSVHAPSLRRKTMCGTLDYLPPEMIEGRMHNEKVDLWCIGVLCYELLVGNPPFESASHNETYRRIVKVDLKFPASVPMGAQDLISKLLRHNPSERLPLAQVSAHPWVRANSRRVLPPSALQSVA

In the case of `COc1ccc(-c2cccc(/C=N/NC(N)=S)c2)cc1OC`, the inhibition of growth at 50 µM in the series on Trypanosoma brucei [1] was found to be 93.9%. Further, the EC50 was 7.45 µM with Trypanosoma brucei [2], 29.5 µM in the series on Trypanosoma cruzi and 4.72 µM in the series on Trypanosoma brucei [6]. For the same molecule, the Activity was found to be 98.83% in the series with Trypanosoma brucei [3] and 99.67% in the series with Trypanosoma brucei [4]. Further, the inhibition at 0.5 h, 10 µM on CYP1A2 was 64.7%; against CYP2C9 it was 56.8%; at CYP3A4 it was -2.53%. The PF with Trypanosoma brucei [5] was found to be 0.81. Besides, the Activity_index in the series with Trypanosoma brucei [7] worked out at 7.94. Further, at hERG (KCNH2), the inhibition at 2 h, 10 µM worked out at 22.4%. On Aurora kinase B, the inhibition at 0.75 h, 10 µM is -2.55%. In addition, the cytotoxicity at 6 h, 10 µM in series [8] was -13.1%. Further, the viability at 72 h, 50 µM in series [9] came out at 26.7%. Besides, the selectivity ratio in series [10] amounted to 7. Further, the inhibition in series [11] turned out to be 3.09%; in [12], 4.76%. Moreover, the cell growth (% of control) at 48 h, 10 µM in series [13] is 106%.

Regarding `NC(=S)N/N=C/c1ccc(OCc2ccc(Cl)c(Cl)c2)cc1`, the inhibition of growth at 50 µM in the series with Trypanosoma brucei [1] stood at 100%. In addition, the EC50 with Trypanosoma brucei [2] was 2.31 µM; with Trypanosoma cruzi it was 1.31 µM; in the series on Trypanosoma brucei [6] it was 0.44 µM. In addition, the Activity in the series on Trypanosoma brucei [3] was found to be 99.83%; in the series on Trypanosoma brucei [4], 99.67%. The inhibition at 0.5 h, 10 µM was determined as 26.8% against CYP1A2, 18.9% at CYP2C9 and 10.6% on CYP3A4. Besides, the PF with Trypanosoma brucei [5] is given as 0.8. Besides, the Activity_index in the series with Trypanosoma brucei [7] is 3.84. The inhibition at 2 h, 10 µM against hERG (KCNH2) stood at 2.4%. Also, the inhibition at 0.75 h, 10 µM at Aurora kinase B is -6.24%. Further, the cytotoxicity at 6 h, 10 µM in [8] was 23.4%. In addition, the viability at 72 h, 50 µM in series [9] worked out at 65.5%. For the same molecule, the selectivity ratio in [10] was found to be 8. For the same molecule, the values for the inhibition in [11] and in series [12] were 0.36% and 0.59%, respectively. Also, in [13], the cell growth (% of control) at 48 h, 10 µM was found to be 89.4%.

Values taken from ChEMBL document CHEMBL4196006, “Aryl thiosemicarbazones for the treatment of trypanosomatidic infections” (Eur J Med Chem, 2018).
